In ChEMBL document CHEMBL3813601, “Structure-Based Inhibitor Design for Evaluation of a CYP3A4 Pharmacophore Model” (J Med Chem, 2016):
pIC50, pKd: −log10 of the molar value.

How the values were obtained:
Format in all cases: ADME
[1] = molecular target: T1, Cytochrome P450 3A4 (Homo sapiens, UniProt P08684); assay: Binding affinity to C-terminal four-histidine tagged human CYP3A4delta3 to 24 residues expressed in Escherichia coli assessed as change in melting temperature at 10 uM by spectrophotometric method
[2] = molecular target: T1, Cytochrome P450 3A4; assay: Inhibition of C-terminal four-histidine tagged human CYP3A4delta3 to 24 residues expressed in Escherichia coli assessed as 7-benzyloxy-4-(trifluoromethyl)coumarin O-debenzylation pretreated 2 mins followed by NADPH addition by fluorometric method in presence of rat cytochrome P450 reductase
Summary of the method: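 Reconstituted system at room temperature in 100 mM phosphate pH 7.4 with catalase and superoxide dismutase (2 units/mL each). 1 μM CYP3A4 and 1 μM rat CPR preincubated 1 h at room temperature, then diluted 20-fold in assay buffer just before measurement. BFC (50 μM) and varying compound concentrations added 2 min before starting with 100 μM NADPH. O-debenzylation read fluorometrically; IC50 = half-maximal inactivation.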

[3] = molecular target: T1, Cytochrome P450 3A4; assay: Binding affinity to C-terminal four-histidine tagged human CYP3A4delta3 to 24 residues expressed in Escherichia coli assessed as rate constant for first phase
Summary of the method: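 Stopped-flow mixing of 2 μM CYP3A4 with varied ligand concentrations, room temperature, 50 mM phosphate pH 7.4. Absorbance followed at 409–411 or 427–428 nm depending on ligand. Fast-phase rate constant taken at saturating ligand concentration.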

[4] = molecular target: T1, Cytochrome P450 3A4; assay: Binding affinity to C-terminal four-histidine tagged human CYP3A4delta3 to 24 residues expressed in Escherichia coli assessed as spectral dissociation constant by spectrophotometric method
Summary of the method: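 Equilibrium titration of CYP3A4 in 50 mM phosphate pH 7.4 with 20% glycerol and 1 mM DTT. Ligand added in small aliquots from DMSO stock, final DMSO <2%. Absorbance spectra recorded. Ks obtained from one- or two-site saturation fit of absorbance change versus ligand concentration.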

T1 sequence (P08684 whole entry, the tested form may be a part): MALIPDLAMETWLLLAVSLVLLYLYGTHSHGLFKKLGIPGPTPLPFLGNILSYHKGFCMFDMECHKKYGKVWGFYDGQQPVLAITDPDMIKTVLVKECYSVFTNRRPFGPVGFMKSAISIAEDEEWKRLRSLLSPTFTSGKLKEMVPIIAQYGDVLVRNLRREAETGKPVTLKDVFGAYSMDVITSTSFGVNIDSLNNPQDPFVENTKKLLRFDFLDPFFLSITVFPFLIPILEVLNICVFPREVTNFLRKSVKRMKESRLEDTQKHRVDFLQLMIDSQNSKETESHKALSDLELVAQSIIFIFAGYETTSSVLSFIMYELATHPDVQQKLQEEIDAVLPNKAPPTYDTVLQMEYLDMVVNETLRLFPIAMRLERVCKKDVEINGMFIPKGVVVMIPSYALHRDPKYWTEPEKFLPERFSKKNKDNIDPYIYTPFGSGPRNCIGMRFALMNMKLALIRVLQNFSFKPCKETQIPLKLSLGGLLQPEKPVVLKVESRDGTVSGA

| deltaTm [1] [°C] | pIC50 [2] | K [3] [s⁻¹] | pKd [4] | SMILES |
| --- | --- | --- | --- | --- |
| -0.2 | 4.12 | 20 | – | CC(C)(C)OC(=O)NCCCCCC(=O)NCc1cccnc1 |
| -2 | 4.52 | 4 | 5.00 | CC(C)(C)OC(=O)N[C@H](CSCCC(=O)NCc1cccnc1)CC1CCCCC1 |
| -1 | 6.28 | 1.7 | 6.05 | CC(C)(C)OC(=O)N[C@H](CSCCC(=O)NCc1cccnc1)Cc1ccccc1 |
| 0.2 | 6.68 | 8 | 6.30 | CC(C)(C)OC(=O)N[C@H](CSCCC(=O)NCc1cccnc1)Cc1c[nH]c2ccccc12 |
| -0.2 | 3.00 | 0.8 | 5.00 | NCCCCCC(=O)NCc1cccnc1 |

| SMILES | deltaTm [1] [°C] | pIC50 [2] | K [3] [s⁻¹] | pKd [4] |
| --- | --- | --- | --- | --- |
| NCCc1cccnc1 | -0.1 | 2.30 | 0.6 | 2.60 |
| c1ccncc1 [PYRIDINE] | 0 | – | 0.5 | – |
